Experimental data from ChEMBL document CHEMBL1759890, “3,5-Disubstituted-indole-7-carboxamides: the discovery of a novel series of potent, selective inhibitors of IKK-β” (Bioorg Med Chem Lett, 2011).
Values after ≈ are worked out from the molar mass of the structure shown.

Columns and labels:
[1] = target: T1, Inhibitor of nuclear factor kappa-B kinase subunit beta (Homo sapiens, UniProt O14920); test: Inhibition of IKK-beta
T1 sequence (O14920 whole entry): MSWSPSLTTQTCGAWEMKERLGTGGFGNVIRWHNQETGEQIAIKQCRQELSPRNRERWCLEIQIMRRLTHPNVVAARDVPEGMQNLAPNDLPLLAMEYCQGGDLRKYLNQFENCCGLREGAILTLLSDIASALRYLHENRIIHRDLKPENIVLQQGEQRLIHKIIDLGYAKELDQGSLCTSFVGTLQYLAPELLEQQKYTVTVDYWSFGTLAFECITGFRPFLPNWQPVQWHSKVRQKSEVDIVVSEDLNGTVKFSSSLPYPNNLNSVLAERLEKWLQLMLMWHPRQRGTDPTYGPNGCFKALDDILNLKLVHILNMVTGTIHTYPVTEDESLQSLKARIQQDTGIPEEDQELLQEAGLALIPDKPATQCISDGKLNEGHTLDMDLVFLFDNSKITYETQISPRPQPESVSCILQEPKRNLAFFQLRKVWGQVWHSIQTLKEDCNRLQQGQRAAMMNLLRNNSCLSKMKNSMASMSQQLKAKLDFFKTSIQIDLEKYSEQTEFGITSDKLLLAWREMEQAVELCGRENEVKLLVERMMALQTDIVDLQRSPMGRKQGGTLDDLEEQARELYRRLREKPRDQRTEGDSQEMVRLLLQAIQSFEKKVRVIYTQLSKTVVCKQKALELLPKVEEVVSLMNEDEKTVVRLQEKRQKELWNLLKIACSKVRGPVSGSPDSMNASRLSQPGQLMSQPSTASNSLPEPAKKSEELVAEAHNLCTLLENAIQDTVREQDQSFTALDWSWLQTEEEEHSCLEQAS

[2] = target: T2, Inhibitor of nuclear factor kappa-B kinase subunit alpha (Homo sapiens, UniProt O15111); test: Inhibition of IKK-alpha
T2 sequence (O15111 whole entry): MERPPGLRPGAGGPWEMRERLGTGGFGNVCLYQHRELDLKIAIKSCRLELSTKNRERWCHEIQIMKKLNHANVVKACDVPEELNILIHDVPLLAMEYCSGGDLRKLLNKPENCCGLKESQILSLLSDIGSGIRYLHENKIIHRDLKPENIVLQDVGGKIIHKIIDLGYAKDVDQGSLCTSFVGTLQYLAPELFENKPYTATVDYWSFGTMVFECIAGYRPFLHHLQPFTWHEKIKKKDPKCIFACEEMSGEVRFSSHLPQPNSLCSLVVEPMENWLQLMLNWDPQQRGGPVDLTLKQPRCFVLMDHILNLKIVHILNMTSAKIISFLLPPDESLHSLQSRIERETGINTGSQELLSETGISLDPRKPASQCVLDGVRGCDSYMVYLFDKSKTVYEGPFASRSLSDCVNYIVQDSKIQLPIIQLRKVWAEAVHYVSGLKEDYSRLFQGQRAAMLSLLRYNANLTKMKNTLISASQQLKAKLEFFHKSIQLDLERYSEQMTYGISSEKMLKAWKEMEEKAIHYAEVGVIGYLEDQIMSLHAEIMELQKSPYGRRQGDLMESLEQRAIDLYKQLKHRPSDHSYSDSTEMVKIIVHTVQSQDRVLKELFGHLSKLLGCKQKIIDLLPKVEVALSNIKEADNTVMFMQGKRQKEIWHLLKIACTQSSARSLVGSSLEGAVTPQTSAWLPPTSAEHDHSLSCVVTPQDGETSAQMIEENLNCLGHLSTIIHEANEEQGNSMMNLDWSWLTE
Method in brief: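 Done the same way as the IKK-β TR-FRET assay but with 6-His-tagged full-length IKK-α. Buffer is 50 mM HEPES, 10 mM MgCl₂, 1 mM CHAPS pH 7.4, 1 mM DTT, 0.01% w/v BSA. GST-IκBα substrate 25 nM final, ATP 1 μM final, DMSO below 5% final. Error about ±0.3 log units.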

[3] = Aqueous solubility of the compound; format: physicochemical
[4] = Oral bioavailability in rat; format: ADME, organism-based; settings: in vivo
[5] = target: Macrophage colony-stimulating factor 1 receptor (Homo sapiens, UniProt P07333); test: Inhibition of c-FMS
[6] = target: T3, Inhibitor of nuclear factor kappa-B kinase subunit epsilon (Homo sapiens, UniProt Q14164); test: Inhibition of IKK-epsilon
T3 sequence (Q14164 whole entry): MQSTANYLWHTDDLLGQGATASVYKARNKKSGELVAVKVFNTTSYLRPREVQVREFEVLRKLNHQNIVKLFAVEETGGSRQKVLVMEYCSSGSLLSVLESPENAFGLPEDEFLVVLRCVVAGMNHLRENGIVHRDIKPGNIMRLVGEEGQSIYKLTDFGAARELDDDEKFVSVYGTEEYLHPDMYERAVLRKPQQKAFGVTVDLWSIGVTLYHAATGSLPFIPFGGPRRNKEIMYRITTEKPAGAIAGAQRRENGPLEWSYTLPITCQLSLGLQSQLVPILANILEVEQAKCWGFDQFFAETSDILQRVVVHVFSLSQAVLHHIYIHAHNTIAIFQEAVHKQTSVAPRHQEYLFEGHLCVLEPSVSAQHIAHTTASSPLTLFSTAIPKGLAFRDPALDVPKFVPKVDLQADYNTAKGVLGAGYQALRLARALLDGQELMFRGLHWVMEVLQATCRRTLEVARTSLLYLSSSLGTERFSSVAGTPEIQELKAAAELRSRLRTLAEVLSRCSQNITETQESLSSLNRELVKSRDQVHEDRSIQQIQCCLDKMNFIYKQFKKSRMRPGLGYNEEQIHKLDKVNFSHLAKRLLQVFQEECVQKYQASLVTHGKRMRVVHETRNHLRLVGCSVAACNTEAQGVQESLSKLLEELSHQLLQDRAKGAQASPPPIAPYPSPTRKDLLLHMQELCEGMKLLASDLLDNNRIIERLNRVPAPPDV

PBMC = test: Antiinflammatory activity in human PBMC assessed as inhibition of LPS-induced TNF-alpha production; format: functional, cell-based
Method in brief: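 Human peripheral blood mononuclear cells stimulated with LPS. Read-out is inhibition of TNF-α production, reported as pIC50.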

serum albumin = serum albumin (Homo sapiens, UniProt P02768); test: Binding affinity to human serum albumin; format: ADME; settings: read-out: PB
[7] = target: Tyrosine-protein kinase BTK (Homo sapiens, UniProt Q06187); test: Inhibition of BTK
[8] = target: T4, Serine/threonine-protein kinase TBK1 (Homo sapiens, UniProt Q9UHD2); test: Inhibition of TBK-1
T4 sequence (Q9UHD2 whole entry): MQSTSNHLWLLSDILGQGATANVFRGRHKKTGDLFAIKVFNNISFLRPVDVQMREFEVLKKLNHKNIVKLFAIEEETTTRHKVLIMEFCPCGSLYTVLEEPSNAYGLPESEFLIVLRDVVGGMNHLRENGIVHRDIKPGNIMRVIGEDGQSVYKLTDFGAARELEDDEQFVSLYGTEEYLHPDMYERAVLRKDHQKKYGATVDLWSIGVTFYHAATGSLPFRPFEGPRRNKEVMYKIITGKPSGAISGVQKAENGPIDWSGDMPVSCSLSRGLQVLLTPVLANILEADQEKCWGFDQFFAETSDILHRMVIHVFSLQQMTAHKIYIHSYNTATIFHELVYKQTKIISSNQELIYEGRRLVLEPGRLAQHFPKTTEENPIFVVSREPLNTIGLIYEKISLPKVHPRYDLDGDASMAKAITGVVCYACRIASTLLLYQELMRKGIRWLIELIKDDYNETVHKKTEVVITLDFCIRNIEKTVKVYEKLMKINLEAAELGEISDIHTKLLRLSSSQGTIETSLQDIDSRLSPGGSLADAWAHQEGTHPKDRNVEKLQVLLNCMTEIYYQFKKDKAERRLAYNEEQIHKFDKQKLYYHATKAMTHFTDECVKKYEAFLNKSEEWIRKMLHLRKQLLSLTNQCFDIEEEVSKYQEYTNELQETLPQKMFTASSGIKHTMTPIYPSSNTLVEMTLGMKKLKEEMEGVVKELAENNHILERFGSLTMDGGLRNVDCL

Sequence of Tyrosine-protein kinase BTK (Q06187 whole entry): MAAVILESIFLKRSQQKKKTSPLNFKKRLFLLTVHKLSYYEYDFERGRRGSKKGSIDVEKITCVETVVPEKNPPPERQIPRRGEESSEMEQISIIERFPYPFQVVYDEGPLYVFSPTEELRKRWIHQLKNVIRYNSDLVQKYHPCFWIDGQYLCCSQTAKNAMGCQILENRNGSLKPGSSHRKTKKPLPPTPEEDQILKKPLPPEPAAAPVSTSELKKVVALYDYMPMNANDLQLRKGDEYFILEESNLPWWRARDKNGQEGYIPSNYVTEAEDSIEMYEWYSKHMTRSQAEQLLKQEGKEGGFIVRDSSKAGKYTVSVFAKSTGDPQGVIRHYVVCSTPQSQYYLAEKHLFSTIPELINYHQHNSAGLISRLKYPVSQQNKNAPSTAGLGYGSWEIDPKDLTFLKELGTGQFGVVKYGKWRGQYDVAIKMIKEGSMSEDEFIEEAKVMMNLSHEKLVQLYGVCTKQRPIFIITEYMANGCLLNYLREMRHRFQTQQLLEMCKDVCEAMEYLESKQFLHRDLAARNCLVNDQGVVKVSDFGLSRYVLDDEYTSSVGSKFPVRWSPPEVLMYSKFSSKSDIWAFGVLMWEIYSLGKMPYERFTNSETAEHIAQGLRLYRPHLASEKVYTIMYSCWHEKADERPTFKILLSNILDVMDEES
Sequence of Macrophage colony-stimulating factor 1 receptor (P07333 whole entry): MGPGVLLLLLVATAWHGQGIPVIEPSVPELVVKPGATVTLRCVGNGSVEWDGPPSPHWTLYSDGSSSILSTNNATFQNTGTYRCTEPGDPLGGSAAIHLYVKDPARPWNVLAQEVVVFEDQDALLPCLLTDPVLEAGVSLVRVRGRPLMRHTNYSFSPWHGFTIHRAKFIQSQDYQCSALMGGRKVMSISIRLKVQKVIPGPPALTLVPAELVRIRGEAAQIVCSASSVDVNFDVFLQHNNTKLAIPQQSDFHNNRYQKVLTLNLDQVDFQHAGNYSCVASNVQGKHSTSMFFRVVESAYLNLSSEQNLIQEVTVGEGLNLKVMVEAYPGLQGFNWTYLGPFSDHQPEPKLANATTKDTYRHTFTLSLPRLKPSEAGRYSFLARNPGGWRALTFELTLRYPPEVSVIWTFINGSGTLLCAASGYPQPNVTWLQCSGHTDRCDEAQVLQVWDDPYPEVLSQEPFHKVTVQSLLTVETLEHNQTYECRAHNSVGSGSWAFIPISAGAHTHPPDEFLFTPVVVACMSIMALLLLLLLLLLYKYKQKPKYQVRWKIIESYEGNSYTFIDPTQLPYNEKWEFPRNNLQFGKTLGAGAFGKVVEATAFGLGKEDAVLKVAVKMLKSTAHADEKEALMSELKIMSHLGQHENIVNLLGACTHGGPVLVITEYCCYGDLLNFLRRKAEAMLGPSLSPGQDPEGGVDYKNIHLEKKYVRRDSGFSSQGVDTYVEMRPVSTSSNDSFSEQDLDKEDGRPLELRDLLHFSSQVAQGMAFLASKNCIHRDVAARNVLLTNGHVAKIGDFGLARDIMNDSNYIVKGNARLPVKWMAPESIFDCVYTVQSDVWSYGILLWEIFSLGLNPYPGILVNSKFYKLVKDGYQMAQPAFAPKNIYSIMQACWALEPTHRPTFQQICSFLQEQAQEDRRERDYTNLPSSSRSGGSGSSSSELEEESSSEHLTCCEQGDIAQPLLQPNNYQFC
Sequence of serum albumin (P02768 whole entry): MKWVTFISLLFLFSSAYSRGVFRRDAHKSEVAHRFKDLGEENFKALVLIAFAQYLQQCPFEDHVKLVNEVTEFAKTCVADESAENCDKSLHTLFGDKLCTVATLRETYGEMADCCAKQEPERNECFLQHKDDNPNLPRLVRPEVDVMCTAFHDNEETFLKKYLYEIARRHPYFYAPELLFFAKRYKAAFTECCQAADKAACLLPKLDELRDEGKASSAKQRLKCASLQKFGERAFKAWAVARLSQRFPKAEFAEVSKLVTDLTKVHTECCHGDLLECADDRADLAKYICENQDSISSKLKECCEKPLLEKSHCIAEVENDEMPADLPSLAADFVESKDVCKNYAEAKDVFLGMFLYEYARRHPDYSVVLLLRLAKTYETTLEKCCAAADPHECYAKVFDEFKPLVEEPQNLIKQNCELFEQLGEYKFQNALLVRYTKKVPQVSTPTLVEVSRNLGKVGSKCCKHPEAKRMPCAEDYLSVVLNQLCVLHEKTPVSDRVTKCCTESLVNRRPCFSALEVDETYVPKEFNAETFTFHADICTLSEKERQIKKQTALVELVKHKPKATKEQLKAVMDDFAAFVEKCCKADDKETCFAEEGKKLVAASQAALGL

SMILES	IC50 [1]	IC50 [2]	also measured
NC(=O)c1cc(Br)cc2c3c([nH]c12)CCCC3	2510 nM	–	–
NC(=O)c1cc(-c2ccccc2)cc2cc[nH]c12	1580 nM	10000 nM	–
N#Cc1cccc(-c2cc(C(N)=O)c3[nH]ccc3c2)c1	1580 nM	10000 nM	–
NC(=O)c1cc(-c2cccc(CO)c2)cc2cc[nH]c12	2510 nM	15800 nM	–
COc1ccncc1-c1cc(C(N)=O)c2[nH]ccc2c1	1580 nM	12600 nM	–
NC(=O)c1cc(-c2cc3ccccc3o2)cc2cc[nH]c12	501 nM	3980 nM	–
NC(=O)c1cc(-c2ccccc2)cc2c(C3CCNCC3)c[nH]c12	501 nM	10000 nM	–
CC(C)S(=O)(=O)N1CCC(c2c[nH]c3c(C(N)=O)cc(-c4ccccc4)cc23)CC1	20 nM	3160 nM	–
CCS(=O)(=O)N1CCC(c2c[nH]c3c(C(N)=O)cc(-c4ccccc4)cc23)CC1	25.1 nM	2000 nM	–
NC(=O)c1cc(-c2ccccc2)cc2c(C3CCN(S(=O)(=O)c4ccc(Cl)cc4)CC3)c[nH]c12	398 nM	7940 nM	–
CN(C)C(=O)c1cc(-c2ccccc2)cc2cc[nH]c12	> 15800 nM	–	–

Now from value to compound, other results behind:

IC50 [1]	IC50 [2]	SMILES	also measured
> 15800 nM	–	O=C(O)c1cc(-c2ccccc2)cc2cc[nH]c12	–
501 nM	3980 nM	CS(=O)(=O)Nc1ccc(-c2cc(C(N)=O)c3[nH]ccc3c2)cc1	–
6310 nM	> 15800 nM	NC(=O)c1cc(-c2ccccc2Cl)cc2cc[nH]c12	–
794 nM	5010 nM	NC(=O)c1cc(-c2cccc(Cl)c2)cc2cc[nH]c12	–
316 nM	6310 nM	NC(=O)c1cc(-c2ccc(Cl)cc2)cc2cc[nH]c12	–
1260 nM	15800 nM	NC(=O)c1cc(-c2ccc(CO)cc2)cc2cc[nH]c12	–
158 nM	1580 nM	NC(=O)c1cc(-c2ccccc2)cc2c(C3CCCNC3)c[nH]c12 (centres undefined)	solubility [3]: 136 µg/mL (≈ 426 µM); bioavailability [4]: 22%; IC50 [5]: 1580 nM; IC50 [6]: > 3160 nM; IC50 (PBMC): 631 nM; fraction unbound (serum albumin): 0.09; IC50 [7]: 1260 nM; IC50 [8]: > 3160 nM
7.94 nM	–	CCc1ccc(-c2cc(C(N)=O)c(NC(N)=O)s2)cc1	–
5010 nM	15800 nM	NC(=O)c1cc(-c2cncnc2)cc2cc[nH]c12	–
